# CRFR2-BP ag = CRF-BP/CRF-R2 complex agonism; HEK293 CRF-R2/CRF-BP, calcium dye fluorescence (FLIPR); percent of saturating CRF peptide response; activation, % at 13.2 µM; actives 0.46% (n = 350,000); AID 588473;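 active means activation of at least 50%, plus an integration ratio under a set limit after plate pattern correction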
# TRPN1 ag = agonists of zebrafish TRPN1 channel. AID 1424. activation, % at 3 µM. HEK293 zebrafish TRPN1-YFP, Fluo-8 calcium fluorescence; 100% = response to 87 µM carbachol. actives 0.18% (n = 220,000);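 active means activation above its plate's cutoff, the mean activation of test wells on that plate plus 3 SD, cut at about 19% in these data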
#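 Material: zebrafish TRPN1-YFP in HEK293 cells; Doses: single test compound dose, 3 µM nominal, 0.3% DMSO; Timing: dye loading 1 h at 37 °C, then 30 min room temperature; Technique: intracellular calcium fluorescence with Fluo-8; Benchmarks: high carbachol 87 µM, low DMSO alone.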
# VIM-2 inhibitor = inhibitors of Pseudomonas aeruginosa VIM-2 metallo-beta-lactamase; purified VIM-2, nitrocefin hydrolysis, epi-absorbance fluorescence; inhibition, % at 5.6 µM; actives 0.89% (n = 290,000);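 active means inhibition above the mean of all tested compounds plus 3 SD, cutoff set per screening run, cut at about 7.5% in these data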;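 further: red hydrolysis product quenches plate fluorescence so inhibitors raise well fluorescence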
# TRPML3 ag = activates the human TRPML3 channel. actives 0.29% (n = 220,000). AID 1448. activation, % at 3 µM. HEK293 TRPML3-YFP, Fluo-8 calcium fluorescence; 100% = the carbachol control signal;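 active means activation above its plate's cutoff, the mean activation of the plate's test wells plus 3 SD, cut at about 12% in these data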
# Target sequence (Q8TDD5 whole entry, looked up): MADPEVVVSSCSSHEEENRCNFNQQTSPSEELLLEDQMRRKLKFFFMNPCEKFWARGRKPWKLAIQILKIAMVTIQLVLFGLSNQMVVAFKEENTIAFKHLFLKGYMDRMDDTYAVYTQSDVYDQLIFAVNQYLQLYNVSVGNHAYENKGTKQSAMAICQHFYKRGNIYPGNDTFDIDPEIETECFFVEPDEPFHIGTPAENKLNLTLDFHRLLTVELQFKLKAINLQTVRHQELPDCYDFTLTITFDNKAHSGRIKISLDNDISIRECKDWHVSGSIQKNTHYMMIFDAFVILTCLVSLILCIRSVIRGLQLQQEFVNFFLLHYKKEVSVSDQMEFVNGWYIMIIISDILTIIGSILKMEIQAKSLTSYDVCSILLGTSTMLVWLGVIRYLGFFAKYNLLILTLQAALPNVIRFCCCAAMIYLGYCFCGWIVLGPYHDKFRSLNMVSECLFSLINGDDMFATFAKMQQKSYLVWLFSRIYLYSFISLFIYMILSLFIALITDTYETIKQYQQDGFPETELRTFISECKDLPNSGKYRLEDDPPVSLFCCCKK
#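 Test system: TRPML3-YFP stable HEK293 cells. Doses: single point at 3 µM. Incubation: dye loading 1 h 37 °C then 30 min ambient, 125 s read. Signal: Fluo-8 calcium dye fluorescence, ex 470-495, em 515-575 nm. Measure: percent activation from peak-to-basal fluorescence ratio, scaled between DMSO and carbachol.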
# IMP-1 inh = inhibitors of Pseudomonas aeruginosa IMP-1 metallo-beta-lactamase; purified IMP-1, nitrocefin hydrolysis, epi-absorbance fluorescence; inhibition, % at 5.6 µM; actives 0.45% (n = 290,000); AID 1556;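 active means inhibition above the mean plus 3 SD of all compounds in the same screening run, cut at about 4.5% in these data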
#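 System – purified recombinant IMP-1 beta-lactamase · Input – IMP-1 dispensed at 0.2 nM · Timing – 15 min preincubation plus 25 min reaction at 25 °C · Signal – Epi-absorbance fluorescence, 480 nm excitation, 530 nm emission · Measure – percent IMP-1 inhibition derived from blank-referenced optical density · Controls – Enzyme-plus-DMSO low control, enzyme-free DMSO high control · Replication – singlicate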
# CRFR2-BP antag = blocks CRF-induced signaling of the CRF-BP/CRF-R2 complex; inhibition, % at 11.8 µM; actives 0.59% (n = 350,000); HEK293 CRF-R2/CRF-BP, CRF-induced calcium fluorescence;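 active means inhibition of the ligand-induced calcium signal above about 50% at the single tested concentration, limit read from the data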
# A number is an active result; - = inactive; . = no result given. An excerpt weighted towards active compounds, which were near 2.1% of everything screened.
SMILES,CRFR2-BP ag,TRPN1 ag,VIM-2 inhibitor,TRPML3 ag,IMP-1 inh,CRFR2-BP antag
CC(C)CC(NC(=O)c1ccccc1)C(=O)N/N=C/c1ccco1 (stereo not drawn),177.9,-,-,-,-,-
CC1COc2ccccc2N1S(=O)(=O)c1ccc(Cl)cc1 (stereo not drawn),-,-,-,-,-,-
Cc1ccc(NC(=O)/C(=C/c2ccco2)c2ccccc2)c(C)c1,-,-,-,-,-,-
COc1ccc(NC(=O)CN(C)C(=O)CNC(=O)c2ccc(C)s2)cc1,-,.,.,.,.,-
O=C(O)c1ccccc1C1=Nc2ccc(O)cc2Oc2cc(O)ccc21,107,-,-,-,-,-
CCCCN(CC)CCNC(=O)CCC(=O)Nc1ccc2nc(N3CCN(C)CC3)cc(C)c2c1,-,-,7.8,-,-,-
Cn1c(O)c(N=NC(=O)CNC(=O)c2cccnc2)c2ccccc21,-,.,-,.,-,-
O=C(O)CN1C(=O)/C(=C/c2ccc(SCc3ccccc3)o2)SC1=S,-,-,-,-,4.7,-
CCN(CC)c1ccc(/C=C2/C(=O)ON=C2C)cc1,-,-,-,-,-,-
O=C(CN(c1ccc(F)cc1)S(=O)(=O)c1ccccc1)N1CCOCC1,-,.,-,.,-,-
CCCCC(=O)N(Cc1ccc(-c2ccccc2-c2nn[nH]n2)cc1)[C@H](C(=O)O)C(C)C,.,-,-,-,11,.
N#Cc1cc(C(=O)c2ccccc2O)cn(-c2ccc(Cl)cc2)c1=O,53,-,-,-,5.4,-
Cc1cc(C)nc(NC(=S)NC(=O)c2ccccc2)n1,-,.,8.4,.,-,-
CN1CCN(C(=O)c2ccc3c(=O)n(Cc4ccco4)c(=S)[nH]c3c2)CC1,-,-,8.3,-,-,-
CCN(CC)C(=O)[C@H]1C[C@H](CC(=O)NC/C=C(\C)CCC=C(C)C)C(=O)N2CCc3c([nH]c4cc(CCC(=O)N(C)C)ccc34)[C@]12C,-,.,.,.,.,67
CC(C)NC(=O)N(C)C[C@@H]1Oc2cc(Br)ccc2S(=O)(=O)N([C@@H](C)CO)C[C@H]1C,-,.,.,.,.,-
Cc1ccn2cc(-c3ccc(O)c(O)c3)nc2c1,-,.,-,.,-,-
C/C(=N\NC(=O)C1CC1)c1cccs1,-,-,-,-,-,-
S=c1[nH]nc(-c2ccncc2)n1CC1CCCO1 (stereo not drawn),-,-,11.3,-,-,-
Cc1cc(=O)c2c([nH]1)c(C)cc1[nH]c(C)c(C)c12,-,.,.,.,.,-
O=S(=O)(Nc1cc(Cl)ccc1-n1cncn1)c1ccccc1Cl,-,.,.,.,.,106
Cn1c(=O)oc2cc(S(=O)(=O)NCCC(=O)NCc3ccc(F)cc3)ccc21,-,.,-,.,-,99
CC(=O)Nc1ccc(S(=O)(=O)N(C)CC(=O)OCC(=O)N2CC(C)OC(C)C2)cc1 (stereo not drawn),-,.,.,.,.,-
CCn1c2ccccc2c2nc3ccccc3nc21,-,-,9.9,-,-,-
COc1ccccc1C(=O)NNC(=S)NC(=O)c1sc2ccccc2c1Cl,170,-,-,-,-,-
O=C(NNC(=S)Nc1cccc(C(F)(F)F)c1)c1ccc(Cl)cc1Cl,54,-,-,-,-,-
Cc1cc(OCC(=O)Nc2ccc(CCO)cc2)c2c(C)c(C)c(=O)oc2c1,-,.,-,.,-,-
Cc1ccc(CN2CC(=O)N3[C@H]4c5cc(Cl)ccc5OC[C@@H]4[C@H](c4ccccc4)[C@]3(C)C2=O)cc1,-,.,.,.,.,72
NC(=O)c1ccccc1N/C=C/C(=O)c1ccc(Cl)cc1Cl,-,-,8.0,-,-,-
Oc1ccc(/C=N/Nc2ccccc2)cc1,-,-,-,-,-,-

# High-throughput results: PubChem, several laboratories
